# Compounds with a hit are over-represented: about 0.97% of the library has one in this group of screens.
# TNF necrop inh – TNF-alpha cell death inhibition in Jurkat FADD-/- cells; Jurkat FADD-/- TNF necroptosis rescue, ATP luminescence, 24 h; 0 = TNF only, 100 = no-TNF cells; activation (protection from cell death), % at 10 µM; 0.068% of 220,000 active; AID 463075;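 active means activation, meaning protection from cell death, of at least 50% relative to plate controls; inactive means activation below 50%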;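 further: necroptosis triggered by 40 ng/mL TNF-alpha added together with compound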
# B2AR ag – human beta-2 adrenergic receptor agonism by FAP; P07550; Am2.2-beta2AR cells, FAP receptor internalization, flow cytometry; response, % (test concentration not listed); 0.43% of 340,000 active; AID 504454;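 active means response above a set limit, near 3 SD of response in nonfluorescent compounds, cut at about 42% in these data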
# Dynein transport – blocks dynein driven cargo transport along microtubules; 3617.4 mouse cells, GR-EGFP nuclear translocation imaging; test concentration mostly 20 µM; stimulated with dexamethasone, 1 µM; hits give low values; z-score, hits read low; 0.47% of 220,000 active;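 active means plate z-score of nuclear minus cytoplasmic receptor signal below a set negative limit, without overly bright fluorescence or cell loss, cut at about -3.5 in these data, passing the limit was not always enough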;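 further: z-score of nuclear minus cytoplasmic ring GR-EGFP intensity difference per well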
#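 Also added – dexamethasone, 1.0 µM final · Buffer or medium – tet-free, stripped-serum medium · Schedule – induction 48 h, compound 1 h, agonist 30 min · Detection – formaldehyde fixation, Hoechst nuclear stain, 10x automated fluorescence imaging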
# MDM2 E3 inh – blocks human Mdm2 ubiquitin ligase activity | AID 1230 | cell-based MDM2 ubiquitination luciferase reporter, 2 h; 0 = plate control, 100 = twice control, blank-subtracted | 0.11% of 210,000 active | signal enhancement, % at 5 µM;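 active means signal enhancement of 30% or more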;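 further: luminescence tracks abundance of the self-degrading MDM2-luciferase fusion protein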
# Target sequence (Q00987 whole entry, looked up, the tested form may be a part): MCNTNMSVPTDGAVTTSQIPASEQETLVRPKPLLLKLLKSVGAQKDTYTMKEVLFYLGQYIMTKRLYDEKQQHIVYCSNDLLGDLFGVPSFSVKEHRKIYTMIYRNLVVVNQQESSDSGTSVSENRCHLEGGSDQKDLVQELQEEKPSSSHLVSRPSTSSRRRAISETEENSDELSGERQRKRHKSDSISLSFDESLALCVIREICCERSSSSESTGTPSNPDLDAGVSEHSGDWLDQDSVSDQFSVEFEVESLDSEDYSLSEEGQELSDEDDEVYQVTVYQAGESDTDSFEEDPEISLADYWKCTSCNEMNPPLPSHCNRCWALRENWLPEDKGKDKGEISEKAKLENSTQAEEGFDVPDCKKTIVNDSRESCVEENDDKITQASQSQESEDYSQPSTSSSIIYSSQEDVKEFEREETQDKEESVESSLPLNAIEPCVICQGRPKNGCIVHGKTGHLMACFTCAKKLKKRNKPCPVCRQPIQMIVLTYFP
#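 Material: stable MDM2–luciferase fusion reporter cells / Quantity: 2000 cells/well / Dosing: single 5 µM compound dose, 0.2% final DMSO / Buffer or medium: DMEM / Schedule: 4 h cell settling then 2 h compound exposure, 37 °C / Detection: luminescence with SteadyLite reagent, 15 min at room temperature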
# L929 necroptosis – L929 zVAD cell death inhibition; L929 zVAD necroptosis rescue, ATP luminescence, 24 h; with zVAD 60 µM; viability rescue, % at 10 µM; 0.38% of 220,000 active; AID 1377;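 active means activation, scaled between plate controls, above about 75%, limit read from the data; inactive means activation under that limit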;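 further: 0% = zVAD with DMSO and 100% = DMSO alone without zVAD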
# Beta2AR ag CP1 – activates human beta-2 adrenergic receptor | shares compounds with B2AR ag | Am2.2-beta2AR cells, FAP surface receptor, flow cytometry; hits give low values | percent response (surface receptor), % at 10 µM | 25% of 1,100 active | AID 540358;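 active means surface receptor percent response at or below 58%, roughly 3 SD from nonfluorescent compounds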
# FAP fluor counter – fluorescence artifact in beta-2AR agonist FAP counterscreen | shares compounds with B2AR ag | calls only at 10 µM | 1,100 tested, under 10 active | Am2.2 cells, FAP fluorogen flow cytometry; hits give low values;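 active means percent response below a set limit in fluorescence channel 1 and below 50% in channel 8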
# Active calls of the source: *; i = inactive; x = no result given; ! = a repeat was not active.
SMILES,TNF necrop inh,B2AR ag,Dynein transport,MDM2 E3 inh,L929 necroptosis,Beta2AR ag CP1,FAP fluor counter
CSc1nnc(C)c(/C=C/Nc2ccc(F)cc2F)n1,-4,5,0.37,2,11,x,x
Cc1ccc(OCc2nnc(SCc3nc4ccccc4[nH]3)n2Cc2ccco2)cc1,-1,104*,0.12,-20,2,20*,i
CN(CCOc1ccc(-c2ccn(S(=O)(=O)c3cccc4ccccc34)n2)cc1)c1ccccn1,-2,76*,-0.28,6,1,39*,i
CC(=O)Nc1ccc(-c2cn3c(n2)SCC3)cc1,x,60*,x,x,x,53*,i
Cn1cc(C(N)=O)c2ccccc21,0,0,-0.54,4,1,x,x
COc1cc2c(cc1OC)C(c1ccc(-c3cc(Cl)ccc3Cl)o1)=NCC2,-12,15,-0.07,-12,-1,120,i
COc1ccc(NS(=O)(=O)c2cc(NC(=O)c3nc4nc(C)cc(C)n4n3)ccc2C)cc1,2,-2,-0.35,-3,1,133,i
O=C(C[n+]1cccc(NC(=O)c2ccccc2)c1)c1ccc(NC(=O)c2ccccc2)cc1,-2,72*,-0.95,-15,1,47*,i
Cc1ccc(C)c(NC(=O)C(c2ccccc2)N2CCOCC2)c1 (stereo unspecified),1,-6,1.3,-13,1,104,i
Cc1ccc(/C(C#N)=C\c2ccc(N3CCOCC3)o2)cc1,-6,-38,-3,11,2,x,x
C=C(C)COc1ccc(-c2n[nH]c(C)c2-c2ccc(OC)cc2)c(O)c1,0,53*,-1.2,5,0,115,i
CN[C@H]1CC[C@@H](c2ccc(Cl)c(Cl)c2)c2ccccc21,x,50*!,x,x,x,81,i
COc1ccc(Cl)cc1NC(=O)C(OC)c1ccccc1 (stereo unspecified),1,-4,0.7,-7,0,x,x
O=C(NCc1ccc(Cl)cc1)C(=O)Nc1nccs1,1,1,-0.82,-8,1,x,x
Cc1nc2ccccc2n1/N=C/c1ccc([N+](=O)[O-])o1,-22,13,-1.4,x,37,x,x
CCC1CCCCN1CCCNC(=O)Cn1cnc2sc(C)c(S(=O)(=O)N3CC(C)CC(C)C3)c2c1=O (stereo unspecified),x,59*,x,x,x,89,i
COc1ccccc1N1CCN(C(=O)CN(C)S(=O)(=O)c2cc(C)ccc2OC)CC1,0,1,0.036,-14,1,139,i
Cc1cccc(NC(=S)NC2CCCC2)n1,-4,-8,0.7,-12,-1,x,x
CC1(C(=O)OCC(=O)Nc2ccc(C(N)=O)cc2)CC1(Cl)Cl (stereo unspecified),1,1,0.27,-4,7,x,x
COc1ccc(O)c(C(=O)c2cc(C(=O)NCCc3ccccc3)c(=O)n(CCc3ccccc3)c2)c1,-2,-4,0.54,-11,1,x,x
CCOc1ccccc1NC(=O)CCSc1nc2n[nH]c(C)c2c(=N)n1-c1ccccc1Cl,-12,24,0.18,-14,31,x,x
C=CCn1c(CCNC(=O)c2cccs2)nnc1SCC(=O)c1cccc([N+](=O)[O-])c1,1,106*,-0.98,-20,0,9.3*,i
CC(C)(C)OC(=O)N1CC2(CCCCC2)CC1Cc1ccc(C(F)(F)F)cc1 (stereo unspecified),x,x,x,x,x,100,i
COc1ccc(S(=O)(=O)N(CCc2ccccc2)CC(=O)O)cc1,-1,51*,0.57,-7,1,102,i
CC1CCCN(c2ccc(N)cc2C(N)=O)C1 (stereo unspecified),0,1,0.93,-10,-1,x,x
c1nc(NCCN2CCOCC2)c2sc3nc(N4CCOCC4)c4c(c3c2n1)CCC4,-4,46*,0.065,-26,73,57*,i
CCOC(=O)N1CCN(C(=O)CN(C)S(=O)(=O)c2ccc(Cl)cc2)CC1,x,82*,x,x,x,15*,i
